# Assay results gathered from unrelated publications.
# Compare with care: the assays were run in different laboratories.
# LCK: Tyrosine-protein kinase Lck (LCK, Homo sapiens, UniProt P06239)
# EPHX2: Bifunctional epoxide hydrolase 2 (EPHX2, Homo sapiens, UniProt P34913)
# Maob: Amine oxidase [flavin-containing] B (Maob, Rattus norvegicus, UniProt P19643)
# GRM2: Metabotropic glutamate receptor 2 (GRM2, Homo sapiens, UniProt Q14416)
# ALPI: Intestinal-type alkaline phosphatase (ALPI, Bos taurus, UniProt P19111)
# NMUR1: Neuromedin-U receptor 1 (NMUR1, Homo sapiens, UniProt Q9HB89)
# JAK2: Tyrosine-protein kinase JAK2 (JAK2, Homo sapiens, UniProt O60674)
SMILES,target,assay,conditions,IC50 [nM]
Cc1cnc(-c2ccc(-c3ccc(NC(=O)Nc4c(F)cc(F)cc4F)cc3F)c3c2C(=O)NC3)[nH]1,LCK,"enzyme activity, inhibitor",,0.7
Nc1ncc2c(n1)-c1c([nH]c3ccc(C#CC4CC4)cc13)CCCC2,"Phosphatidylinositol 5-phosphate 4-kinase type-2 gamma (PIP4K2C, Homo sapiens, UniProt Q8TBX8)","target engagement in cells, BRET",,> 10000
CCCC(CNC(=O)Nc1ccccc1F)C1C2CC3CC(C2)CC1C3 (centres unmarked),EPHX2,"enzyme activity, inhibitor, fluorescence",,106
CC(=NN=C1CS(=O)(=O)N(C)c2ccccc21)c1cc(Cl)sc1Cl,Maob,"enzyme activity, inhibitor, fluorescence",,2580
COc1ccc(-c2cc(C(N)=O)ncc2OCc2ccnc(F)c2)c(F)c1,GRM2,"ion flux, antagonist",,46
CN1c2ccccc2C(=NN=Cc2cc3ccc(Cl)cc3nc2Cl)CS1(=O)=O,Maob,"enzyme activity, inhibitor, fluorescence",,1210
CN(C)CC#Cc1ccc2[nH]c3c(c2c1)-c1nc(N)ncc1CCC3,"Dual specificity mitogen-activated protein kinase kinase 4 (MAP2K4, Homo sapiens, UniProt P45985)","enzyme activity, inhibitor, radiometric",,> 10000
CC(C)(C)n1nc(-c2ccc3nc(OC4CC4)ccc3c2)c(C(N)=O)c1N,"Mitogen-activated protein kinase kinase kinase 10 (MAP3K10, Homo sapiens, UniProt Q02779)",cell-free assay,,> 10000
O=C(CCCCCCCCc1ccc(O)cc1)c1c(O)cccc1O,EPHX2,"enzyme activity, inhibitor, fluorescence",,18600
CN1CCN(c2ccc(Nc3ncc4cc(C#N)c(=O)n(C5CCCC5)c4n3)cc2)CC1,"MAP/microtubule affinity-regulating kinase 4 (MARK4, Homo sapiens, UniProt Q96L34)","enzyme activity, inhibitor",,403
O=C1NC2=C(C(=O)N(c3nc4ccccc4[nH]3)C2)C(c2ccc(O)cc2)N1 (centres unmarked),ALPI,"enzyme activity, inhibitor, absorbance",,11300
O=C(Nc1ccccc1)NC12CC3CC(CC(C3)C1)C2,EPHX2,"enzyme activity, inhibitor, fluorescence",,16.5
CC(=NN=C1CS(=O)(=O)N(C)c2ccccc21)c1cccs1,Maob,"enzyme activity, inhibitor, fluorescence",,1980
CC/C(=N\NC(=O)C(C)Nc1ccccc1)c1ccc(O)c(C)c1O (centres unmarked),"Serine/threonine-protein kinase LATS2 (LATS2, Homo sapiens, UniProt Q9NRM7)","enzyme activity, inhibitor",,4.09
CC(C)C[C@H](NC(=O)[C@H](Cc1ccccc1)NC(=O)[C@@H](N)Cc1ccc(O)cc1)C(=O)N[C@@H](Cc1ccccc1)C(=O)N[C@@H](CCCNC(=N)N)C(=O)N1CCC[C@H]1C(=O)N[C@@H](CCCNC(=N)N)C(=O)N[C@@H](CC(N)=O)C(N)=O,NMUR1,"ligand displacement, radioligand",,0.661
COc1ccc2c(Oc3ccc4c(C(=O)Nc5ccccc5N)cccc4c3)ccnc2c1,LCK,"enzyme activity, inhibitor",,> 500
CC12CC3CC(C1)CC(NC(=O)Nc1ccccc1F)(C3)C2,EPHX2,"enzyme activity, inhibitor, fluorescence",,1.5
O=C(Cc1ccc(Nc2ncnc3[nH]ccc23)cc1)Nc1ccc(F)c(Cl)c1,"Proto-oncogene tyrosine-protein kinase receptor Ret (RET, Homo sapiens, UniProt P07949)","enzyme activity, inhibitor, mobility shift",,> 20000
CC(C)C[C@H](NC(=O)[C@H](Cc1ccccc1)NC(=O)[C@H](Cc1ccc(O)cc1)NC(=O)CNC(=O)[C@H](CCCNC(=N)N)NC(=O)[C@H](CO)NC(=O)[C@H](CCC(N)=O)NC(=O)[C@H](CO)NC(=O)[C@H](C)NC(=O)[C@H](Cc1ccccc1)NC(=O)[C@@H]1CCCN1C(=O)[C@H](CO)NC(=O)[C@H](CCC(N)=O)NC(=O)[C@H](Cc1ccccc1)NC(=O)[C@H](CCC(=O)O)NC(=O)[C@H](CCC(=O)O)NC(=O)[C@H](CC(=O)O)NC(=O)[C@@H](NC(=O)[C@H](CCCNC(=N)N)NC(=O)[C@@H](N)Cc1ccccc1)C(C)C)C(=O)N[C@@H](Cc1ccccc1)C(=O)N[C@@H](CCCNC(=N)N)C(=O)N1CCC[C@H]1C(=O)N[C@@H](CCCNC(=N)N)C(=O)N[C@@H](CC(N)=O)C(N)=O,NMUR1,"ligand displacement, radioligand",,0.107
O=C1NC2=C(C(=O)N(Cc3ccc(F)cc3)C2)C(c2ccccc2O)N1 (centres unmarked),ALPI,"enzyme activity, inhibitor, absorbance",,1270
COc1ccc(-c2cc(C(N)=O)ncc2OCc2ccnc(OC)c2)c(F)c1,GRM2,"ion flux, antagonist",,135
CC(=NN=C1CS(=O)(=O)N(C)c2ccccc21)c1sccc1C,Maob,"enzyme activity, inhibitor, fluorescence",,2380
CNC(=O)c1cc2c(Oc3ccc(NC(=O)C4(C(=O)Nc5ccc(F)cc5)CC4)cc3)ccnc2cc1OC,LCK,"enzyme activity, inhibitor, radiometric",,12
COc1ccc(-c2cc(C(N)=O)ncc2OCc2cnc(OC)nc2)c(F)c1,GRM2,"ion flux, antagonist",,261
CC(=NN=C1CS(=O)(=O)N(C)c2ccccc21)c1sccc1Br,Maob,"enzyme activity, inhibitor, fluorescence",,3820
O=C1NC2=C(C(=O)N(Cc3ccccc3)C2)C(c2ccccc2O)N1 (centres unmarked),ALPI,"enzyme activity, inhibitor, absorbance",,7670
Oc1c2ccccc2c2c3c(cccc13)N=N2,JAK2,"enzyme activity, inhibitor",,736
Cc1ccc(C(=O)Nc2ccc(Oc3cc4cnn(C)c4cc3-c3cn[nH]c3)c(F)c2)c(=O)n1-c1ccc(F)cc1,"Proto-oncogene tyrosine-protein kinase receptor Ret (RET, Homo sapiens, UniProt P07949, C634W)","phosphorylation in cells, inhibitor, western blot",,2000
COc1ccc(-c2cc(C(N)=O)ncc2OCc2ccnc(C)c2)c(F)c1,GRM2,"ion flux, antagonist",,59
CC(=NN=C1CS(=O)(=O)N(C)c2ccccc21)c1ccc([N+](=O)[O-])s1,Maob,"enzyme activity, inhibitor, fluorescence",,1250
O=C1N=C(Nc2ccccc2)S/C1=C\c1ccccc1OCc1cn(Cc2ccccc2Br)nn1,"Aldo-keto reductase family 1 member B1 (AKR1B1, Homo sapiens, UniProt P15121)","enzyme activity, inhibitor, absorbance",pH 6.2,37000
O=C1NC2=C(C(=O)N(c3ccc(Cl)cc3)C2)C(c2ccccc2O)N1 (centres unmarked),ALPI,"enzyme activity, inhibitor, absorbance",,2940
O=c1[nH]c2c(Br)cccc2n1C1CCN(S(=O)(=O)c2ccc(I)cc2)CC1,"N-glycosylase/DNA lyase (OGG1, Homo sapiens, UniProt O15527)","enzyme activity, inhibitor",,14000
CC(O)C(C)C(=O)N1CCC(NC(=O)Nc2ccc(OC(F)(F)F)c(F)c2)CC1 (centres unmarked),EPHX2,"enzyme activity, inhibitor",,0.1
O=C1NC2=C(C(=O)N(Cc3ccc(Cl)cc3)C2)C(c2ccc(O)cc2)N1 (centres unmarked),ALPI,"enzyme activity, inhibitor, absorbance",,5350
O=c1cc(-c2ccc(O)c(-c3c(O)cc(O)c4c(=O)cc(-c5ccc(O)cc5)oc34)c2)oc2cc(O)cc(O)c12,JAK2,"enzyme activity, inhibitor",,5000
COc1ccc(-c2cc(C(N)=O)ncc2OCc2noc(C)n2)c(F)c1,GRM2,"ion flux, antagonist",,158
O=C1NC2=C(C(=O)N(c3ccc(F)cc3)C2)C(c2ccccc2O)N1 (centres unmarked),ALPI,"enzyme activity, inhibitor, absorbance",,6540
